# In ChEMBL document CHEMBL4177701, “A novel series of enoyl reductase inhibitors targeting the ESKAPE pathogens, Staphylococcus aureus and Acinetobacter baumannii” (Bioorg Med Chem, 2018):
# Activity calls are given as the source filed them. The calls are words filed in the database; no cut-off is given here.
# Tests used:
# [1] = Inhibition of Acinetobacter baumannii 2208 ATCC 19606 FabI using crotonyl-CoA as substrate in presence of NADPH/NADH after 10 mins by fluorescence assay; design: species or system Acinetobacter baumannii ATCC 19606 = CIP 70.34 = JCM 6841
# Method in brief: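 AbFabI, 200 nM, in 50 mM MES/100 mM NaCl with 200 μM NADH, 0.1 mg/mL BSA and 0.01% triton. Reaction started with 300 μM crotonyl-CoA. NADH fluorescence read at 340/460 nm. Compounds tested at 0.4 nM–200 μM. Initial 10-min slopes were compared with a DMSO no-compound control. At least two independent experiments, each in duplicate; two-fold uncertainty.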
# Staphylococcus aureus [2] = experiment: Antibacterial activity against Staphylococcus aureus Newman by microbroth dilution method; format: functional
# Method in brief: (§1)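 Microbroth dilution MIC; each value is the mean of at least two runs, within two-fold experimental uncertainty.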
# Staphylococcus aureus [3] = experiment: Antibacterial activity against methicillin-resistant Staphylococcus aureus subsp. aureus Rosenbach ATCC 43300 by microbroth dilution method; format: functional
# Method in brief: (§2)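 Broth microdilution MIC; reported value is mean of at least two runs, within two-fold experimental uncertainty.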
# Staphylococcus aureus [4] = experiment: Antibacterial activity against Staphylococcus aureus RN4220 by microbroth dilution method; format: functional; method in brief: as §2
# Staphylococcus aureus [5] = experiment: Antibacterial activity against Staphylococcus aureus RN4220 over-expressing FabI by microbroth dilution method; format: functional; method in brief: as §2
# Acinetobacter baumannii [6] = experiment: Antibacterial activity against Acinetobacter baumannii 2208 ATCC 19606 by microbroth dilution method; format: functional; details: ATCC 19606 = CIP 70.34 = JCM 6841 2208; method in brief: as §1
# Escherichia coli = experiment: Antibacterial activity against Escherichia coli BW25113 mutant by microbroth dilution method; format: functional; method in brief: as §2
# [7] = biological target: T1, Enoyl-[acyl-carrier-protein] reductase [NADPH] FabI (Staphylococcus aureus) (UniProt Q6GI75); experiment: Binding affinity to Staphylococcus aureus subsp. aureus Rosenbach ATCC 43300 FabI by SPR assay
# T1 sequence (whole entry): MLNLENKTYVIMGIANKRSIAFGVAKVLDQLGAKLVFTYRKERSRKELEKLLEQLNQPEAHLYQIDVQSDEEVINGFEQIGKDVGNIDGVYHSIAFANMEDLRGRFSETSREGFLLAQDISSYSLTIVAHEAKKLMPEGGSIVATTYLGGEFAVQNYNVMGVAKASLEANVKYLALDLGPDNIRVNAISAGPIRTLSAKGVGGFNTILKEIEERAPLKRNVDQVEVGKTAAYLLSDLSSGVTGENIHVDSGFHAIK
# [8] = tested on: Acinetobacter baumannii ATCC 19606 = CIP 70.34 = JCM 6841; experiment: Binding affinity to Acinetobacter baumannii 2208 ATCC 19606 FabI by SPR assay
# Acinetobacter baumannii [9] = experiment: Synergistic antibacterial activity against Acinetobacter baumannii 2208 ATCC 19606 assessed as colistin MIC by checkerboard method; format: functional; details: ATCC 19606 = CIP 70.34 = JCM 6841 2208
# Acinetobacter baumannii [10] = experiment: Synergistic antibacterial activity against Acinetobacter baumannii 2208 ATCC 19606 in presence of colistin by checkerboard method; format: functional; details: ATCC 19606 = CIP 70.34 = JCM 6841 2208
# Acinetobacter baumannii [11] = experiment: Synergistic antibacterial activity against Acinetobacter baumannii 2208 ATCC 19606 assessed as fractional inhibitory concentration in presence of colistin by checkerboard method; format: functional, ATCC 19606 = CIP 70.34 = JCM 6841 2208
# [12] = biological target: T2, Enoyl-[acyl-carrier-protein] reductase [NADPH] FabI (Staphylococcus aureus, UniProt Q6GI75); experiment: Competitive inhibition of Staphylococcus aureus subsp. aureus Rosenbach ATCC 43300 FabI using crotonyl-CoA as substrate in presence of NADPH/NADH after 10 mins by fluorescence assay
# T2 sequence (Q6GI75 whole entry): T1 sequence (whole entry)
# [13] = Competitive inhibition of Acinetobacter baumannii 2208 ATCC 19606 FabI using crotonyl-CoA as substrate in presence of NADPH/NADH after 10 mins by fluorescence assay; design: species or system Acinetobacter baumannii ATCC 19606 = CIP 70.34 = JCM 6841
# Acinetobacter baumannii [14] = experiment: Synergistic antibacterial activity against MDR Acinetobacter baumannii ATCC BAA-1605 assessed as fold reduction in colistin MIC by checkerboard method; format: functional
# Staphylococcus aureus [15] = experiment: Selectivity ratio of MIC for Staphylococcus aureus RN4220 over-expressing FabI to MIC for Staphylococcus aureus RN4220; format: functional
# HepG2 [16] = experiment: Cytotoxicity against human HepG2 cells assessed as reduction in cell viability after 24 hrs in presence of 10% FBS by MTT assay; format: cell-based; details: HepG2, 24 h
# Method in brief: (§3)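 HepG2 cells in EMEM with either 10% FBS or 0.5% FBS plus 10% Cell-Ess serum replacement. Seeded at 25,000 cells/well and incubated overnight at 37 °C, 5% CO2. Treated 24 h at 100–3 μg/mL, with matched DMSO controls. MTT added for 2 h, formazan extracted in DMSO, absorbance read at 570 nm. Run in duplicate; IC50 taken from the viability plot against the DMSO control.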
# HepG2 [17] = experiment: Cytotoxicity against human HepG2 cells assessed as reduction in cell viability after 24 hrs in presence of 0.5% FBS by MTT assay; format: cell-based; details: HepG2, 24 h; method in brief: as §3
# Acinetobacter baumannii [18] = experiment: Synergistic antibacterial activity against MDR Acinetobacter baumannii ATCC BAA-1605 assessed as colistin MIC by checkerboard method; format: functional
# Acinetobacter baumannii [19] = experiment: Synergistic antibacterial activity against MDR Acinetobacter baumannii ATCC BAA-1605 in presence of colistin by checkerboard method; format: functional
# Method in brief: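 Checkerboard broth dilution in tryptic soy broth. Colistin 4 to 0.03 μg/mL against analog 100 to 0.19 μg/mL, crossed. Clear wells scored. ΣFIC = C/MIC(compound) + C/MIC(partner); <0.5 synergy, 0.5–2 indifference, >2 antagonism.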
# Acinetobacter baumannii [20] = experiment: Synergistic antibacterial activity against MDR Acinetobacter baumannii ATCC BAA-1605 assessed as fractional inhibitory concentration in presence of colistin by checkerboard method; format: functional
# [21] = Protein binding in mouse serum; format: ADME, cell-free; details: read-out: PB (converted)
# [22] = Protein binding in rat serum; format: ADME, cell-free; details: read-out: PB (converted)
# [23] = Protein binding in dog serum; format: ADME, cell-free, Canis lupus familiaris; details: read-out: PB (converted)
# [24] = Protein binding in human serum; format: ADME, cell-free; details: read-out: PB (converted)
# [25] = Solubility of the compound; format: physicochemical
Compound,IC50 [1],MIC (Staphylococcus aureus [2]),MIC (Staphylococcus aureus [3]),MIC (Staphylococcus aureus [4]),MIC (Staphylococcus aureus [5]),MIC (Acinetobacter baumannii [6]),MIC (Escherichia coli),Activity [7],Activity [8],MIC (Acinetobacter baumannii [9]),MIC (Acinetobacter baumannii [10]),FIC (Acinetobacter baumannii [11]),Ki [12],Ki [13],IC50 (HepG2 [16]),IC50 (HepG2 [17]),further results
O=C(Cc1ccccc1Cl)N1CCC(c2ccccn2)C1 (racemic),30.7 µM,166 µM,200 µg/mL,100 µg/mL,200 µg/mL,> 200 µg/mL,> 200 µg/mL,Active,Active,0.39 µg/mL,50 µg/mL,0.5,6.8 µM,15.4 µM,,,fold change (FC) (Acinetobacter baumannii [14]): 10
O=C(Cc1c(F)cccc1Cl)N1CCC(c2ccc3c(c2)OCO3)C1 (racemic),> 200 µM,69.1 µM,> 200 µg/mL,25 µg/mL,,> 200 µg/mL,> 200 µg/mL,Active,Active,,,,0.7 µM,> 100 µM,,,Selectivity ratio (Staphylococcus aureus [15]): >4
O=C(Cc1cccc(F)c1F)N1CCC(c2ccccc2)C1 (racemic),9.3 µM,166 µM,100 µg/mL,50 µg/mL,200 µg/mL,> 200 µg/mL,> 200 µg/mL,Active,Active,0.19 µg/mL,25 µg/mL,0.25,2.7 µM,4.7 µM,125 µg/mL,68 µg/mL,
COc1ccccc1C1CCN(C(=O)Cc2ccccc2Cl)C1 (racemic),3.6 µM,75.8 µM,,,50 µg/mL,> 200 µg/mL,> 200 µg/mL,Active,Active,0.39 µg/mL,12.5 µg/mL,0.19,0.2 µM,1.8 µM,75 µg/mL,39 µg/mL,Selectivity ratio (Staphylococcus aureus [15]): 4; MIC (Acinetobacter baumannii [18]): 0.39 µg/mL; MIC (Acinetobacter baumannii [19]): 25 µg/mL; FIC (Acinetobacter baumannii [20]): 0.25; fold change (FC) (Acinetobacter baumannii [14]): 10
O=C(Cc1ccccc1F)N1CCC(c2ccccc2)C1 (racemic),3.9 µM,176 µM,100 µg/mL,50 µg/mL,200 µg/mL,> 200 µg/mL,> 200 µg/mL,Active,Active,0.19 µg/mL,25 µg/mL,0.25,1.9 µM,2 µM,160 µg/mL,76 µg/mL,
Cc1c(CN(C)C(=O)/C=C/c2cnc3c(c2)CCC(=O)N3)oc2ccccc12 [AFN-1252],,,,,,,,,,,,,,,,,fraction unbound [21]: 0.05; fraction unbound [22]: 0.05; fraction unbound [23]: 0.05; fraction unbound [24]: 0.05
O=C(Cc1ccccc1)N1CCC(c2ccccc2)C1 (configuration not stated),,,,,,,,,,,,,,,,,solubility [25]: Insoluble
